Measured values taken from ChEMBL document CHEMBL5257157, “Biological evaluation of novel amidino substituted coumarin-benzazole hybrids as promising therapeutic agents” (RSC Med Chem, 2023).

How the values were obtained:
[1] = Cytotoxicity against human HEL 299 cells assessed as inhibition of cell growth incubated for 72 hrs by CellTiter96 Aqueous One Solution cell proliferation assay; assay type: toxicity, cell-based
Huh-7 = test: Cytotoxicity against human Huh-7 cells assessed as inhibition of cell growth incubated for 72 hrs by CellTiter96 Aqueous One Solution cell proliferation assay; assay type: functional
[2] = Cytotoxicity against dog MDCK cells assessed as inhibition of cell growth incubated for 72 hrs by CellTiter96 Aqueous One Solution cell proliferation assay; assay type: toxicity, cell-based, Canis lupus familiaris
Human coronavirus 229E = test: Antiviral activity against HCoV-229E infected in human HEL 299 cells assessed as inhibition of virus-induced cytopathogenic effect incubated for 3 to 7 days by MTS assay; assay type: functional, organism-based
Human coronavirus OC43 = test: Antiviral activity against HCoV-OC43 infected in human HEL 299 cells assessed as inhibition of virus-induced cytopathogenic effect incubated for 3 to 7 days by MTS assay; assay type: functional, organism-based; conditions: Betacoronavirus 1, HEL 299
[3] = Antiviral activity against HCoV-NL63 infected in human Huh-7 cells assessed as inhibition of virus-induced cytopathogenic effect incubated for 3 to 7 days by MTS assay; assay type: functional, cell-based; conditions: Human coronavirus NL63, Huh-7
Influenza A virus [4] = test: Antiviral activity against influenza virus H1N1 infected in dog MDCK cells assessed as inhibition of virus-induced cytopathogenic effect incubated for 3 to 7 days by MTS assay; assay type: functional, organism-based
Influenza A virus [5] = test: Antiviral activity against influenza virus H3N2 infected in dog MDCK cells assessed as inhibition of virus-induced cytopathogenic effect incubated for 3 to 7 days by MTS assay; assay type: functional, organism-based
Influenza B virus = test: Antiviral activity against influenza B virus infected in dog MDCK cells assessed as inhibition of virus-induced cytopathogenic effect incubated for 3 to 7 days by MTS assay; assay type: functional, organism-based
[6] = system: Respiratory syncytial virus; test: Antiviral activity against RSV infected in human HEL 299 cells assessed as inhibition of virus-induced cytopathogenic effect incubated for 3 to 7 days by MTS assay; assay type: functional, organism-based
Human alphaherpesvirus 1 = test: Antiviral activity against HSV-1 KOS infected in human HEL 299 cells assessed as inhibition of virus-induced cytopathogenic effect incubated for 3 to 7 days by MTS assay; assay type: functional, organism-based; conditions: Human alphaherpesvirus 1, KOS
Yellow fever virus = test: Antiviral activity against Yellow fever virus 17D infected in human Huh-7 cells assessed as inhibition of virus-induced cytopathogenic effect incubated for 3 to 7 days by MTS assay; assay type: functional, organism-based
Zika virus = test: Antiviral activity against Zika virus Mr776 infected in human Huh-7 cells assessed as inhibition of virus-induced cytopathogenic effect incubated for 3 to 7 days by MTS assay; assay type: functional, organism-based; conditions: Mr776, Huh-7
Sindbis virus = test: Antiviral activity against Sindbis virus infected in human Huh-7 cells assessed as inhibition of virus-induced cytopathogenic effect incubated for 3 to 7 days by MTS assay; assay type: functional, organism-based
[7] = Antioxidant activity assessed as ABTS radical scavenging activity incubated for 5 mins by absorbance based microplate reader analysis; assay type: functional
How it was run: (§1)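 Pure compounds tested in three colorimetric antioxidant assays, each run alongside the reference BHT. […] ABTS: direct reaction with ABTS•+ radical cation, reported as IC50. DPPH: scavenging of the stable DPPH radical by proton or electron donation, reported as IC50. FRAP: reducing power, expressed as mmolFe2+/mmolC.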

[8] = Antioxidant activity assessed as reduction of Fe3+ complex to Fe2+ analogue by measuring mmolFe2+/mmolc by FRAP assay; assay type: functional; how it was run: as §1
LN-229 = test: Antiproliferative activity against human LN-229 cells assessed as inhibition of cell growth incubated for 72 hrs by CellTiter96 Aqueous One Solution cell proliferation assay; assay type: functional, cell-based; conditions: LN-229, 72 h
CAPAN-1 = test: Antiproliferative activity against human CAPAN-1 cells assessed as inhibition of cell growth incubated for 72 hrs by CellTiter96 Aqueous One Solution cell proliferation assay; assay type: functional, cell-based; conditions: CAPAN-1, 72 h
NCI-H460 = test: Antiproliferative activity against human NCI-H460 cells assessed as inhibition of cell growth incubated for 72 hrs by CellTiter96 Aqueous One Solution cell proliferation assay; assay type: functional, cell-based; conditions: NCI-H460, 72 h
[9] = Antiproliferative activity against human DND41 cells assessed as inhibition of cell growth incubated for 72 hrs by CellTiter96 Aqueous One Solution cell proliferation assay; assay type: functional, cell-based; conditions: DND41, 72 h
HL-60 = test: Antiproliferative activity against human HL-60 cells assessed as inhibition of cell growth incubated for 72 hrs by CellTiter96 Aqueous One Solution cell proliferation assay; assay type: functional, cell-based; conditions: HL-60, 72 h
K562 = test: Antiproliferative activity against human K562 cells assessed as inhibition of cell growth incubated for 72 hrs by CellTiter96 Aqueous One Solution cell proliferation assay; assay type: functional, cell-based; conditions: K562, 72 h
Z-138 = test: Antiproliferative activity against human Z138 cells assessed as inhibition of cell growth incubated for 72 hrs by CellTiter96 Aqueous One Solution cell proliferation assay; assay type: functional, cell-based; conditions: Z-138, 72 h
[10] = Drug localization in nucleolus of human HEp-2 cells at 10 uM incubated for 3 hrs by confocal microscopy analysis; assay type: ADME, subcellular; conditions: hep-2, 3 h
How it was run: (§2)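 Compound autofluorescence was imaged by fluorescence microscopy in Hep-2 cells (ATCC CCL-23). Cells were given 10 μM and incubated for 3 hours to allow cellular uptake before imaging. Localization to subcellular compartments was judged from the fluorescence pattern.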

[11] = Drug localization in nuclear membrane of human HEp-2 cells at 10 uM incubated for 3 hrs by confocal microscopy analysis; assay type: ADME, cell membranes; conditions: hep-2, 3 h; how it was run: as §2
[12] = Drug localization in cytoplasm of human HEp-2 cells at 10 uM incubated for 3 hrs by confocal microscopy analysis; assay type: ADME, subcellular; conditions: hep-2, 3 h; how it was run: as §2
[13] = Cytotoxicity against human PBMC cells assessed as reduction in cell viability at 0.006 to 4 uM measured after 72 hrs by CellTiter96 Aqueous One Solution cell proliferation assay; assay type: toxicity, cell-based; conditions: dose 0.006-4 µM
[14] = Cytotoxicity against human PBMC cells assessed as reduction in cell viability measured after 72 hrs by CellTiter96 Aqueous One Solution cell proliferation assay; assay type: toxicity, cell-based
How it was run: (§3)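 Normal peripheral blood mononuclear cells from healthy donors were exposed to compound for 72 hours, at concentrations up to a highest dose of 100 μM. Viability is given as a percentage of untreated PBMC control.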

HCT-116 = test: Antiproliferative activity against human HCT-116 cells assessed as inhibition of cell growth incubated for 72 hrs by CellTiter96 Aqueous One Solution cell proliferation assay; assay type: functional, cell-based; conditions: HCT-116, 72 h
[15] = Antioxidant activity assessed as DPPH radical scavenging activity incubated for 5 mins by absorbance based microplate reader analysis; assay type: functional; how it was run: as §1
[16] = Cytotoxicity against human PBMC cells assessed as reduction in cell viability at 20 uM measured after 72 hrs by CellTiter96 Aqueous One Solution cell proliferation assay; assay type: toxicity, cell-based; how it was run: as §3

| Structure (SMILES) | CC50 at 72 h [1] | CC50 (Huh-7) | CC50 at 72 h [2] | EC50 (Human coronavirus 229E) | EC50 (Human coronavirus OC43) | EC50 [3] | EC50 (Influenza A virus [4]) | EC50 (Influenza A virus [5]) | EC50 (Influenza B virus) | EC50 [6] | EC50 (Human alphaherpesvirus 1) | EC50 (Yellow fever virus) | EC50 (Zika virus) | IC50 (LN-229) | IC50 (CAPAN-1) | IC50 (NCI-H460) | IC50 [9] | IC50 (HL-60) | IC50 (K562) | IC50 (Z-138) | other results |
| --- | --- | --- | --- | --- | --- | --- | --- | --- | --- | --- | --- | --- | --- | --- | --- | --- | --- | --- | --- | --- | --- |
| CCN(CC)c1ccc2cc(-c3nc4ccc(C5=NCCCN5)cc4s3)c(=O)oc2c1.Cl | > 100 µM | 1.8 µM | 4.2 µM | 33 µM | 28.9 µM | > 100 µM | > 100 µM | > 100 µM | > 100 µM | 43.4 µM | 25.5 µM | > 100 µM | > 100 µM | 1.8 µM | 2 µM | > 100 µM | 1.3 µM | > 100 µM | > 100 µM | 1.5 µM | EC50 (Sindbis virus): > 100 µM; IC50 [7]: 980 µM; Activity [8]: 3.29 mmol/mmol; Drug uptake [10]: Active; Drug uptake [11]: Active; Drug uptake [12]: Active; Activity [13]: > 80%; IC50 at 72 h [14]: 1.7 µM |
| COC(=O)Nc1nc2cc(C(=O)c3cccs3)ccc2[nH]1 [NOCODAZOLE] |  |  |  |  |  |  |  |  |  |  |  |  |  | 0.1 µM | 0.13 µM | 0.25 µM | 0.47 µM | 0.1 µM | 0.07 µM | 0.31 µM | IC50 (HCT-116): 0.13 µM |
| CCN(CC)c1ccc2cc(-c3nc4cc(C5=NCCN5)ccc4[nH]3)c(=O)oc2c1.Cl | 5.1 µM | < 0.8 µM | < 0.8 µM | > 100 µM | > 100 µM | > 100 µM | > 100 µM | > 100 µM | > 100 µM | > 100 µM | > 100 µM | > 100 µM | > 100 µM | 1.4 µM | 1.7 µM | 1.8 µM | 0.3 µM | 2.1 µM | 1.9 µM | 1.5 µM | EC50 (Sindbis virus): > 100 µM; IC50 [7]: 170 µM; IC50 [15]: 140 µM; Activity [8]: 28.4 mmol/mmol; Drug uptake [10]: Active; Drug uptake [11]: Active; Activity [16]: 60%; Activity [13]: > 80%; IC50 at 72 h [14]: 1.6 µM |
